The target of assay [1] is T1, Retinoic acid receptor alpha (Mus musculus) (UniProt P11416).
T1 sequence (whole entry): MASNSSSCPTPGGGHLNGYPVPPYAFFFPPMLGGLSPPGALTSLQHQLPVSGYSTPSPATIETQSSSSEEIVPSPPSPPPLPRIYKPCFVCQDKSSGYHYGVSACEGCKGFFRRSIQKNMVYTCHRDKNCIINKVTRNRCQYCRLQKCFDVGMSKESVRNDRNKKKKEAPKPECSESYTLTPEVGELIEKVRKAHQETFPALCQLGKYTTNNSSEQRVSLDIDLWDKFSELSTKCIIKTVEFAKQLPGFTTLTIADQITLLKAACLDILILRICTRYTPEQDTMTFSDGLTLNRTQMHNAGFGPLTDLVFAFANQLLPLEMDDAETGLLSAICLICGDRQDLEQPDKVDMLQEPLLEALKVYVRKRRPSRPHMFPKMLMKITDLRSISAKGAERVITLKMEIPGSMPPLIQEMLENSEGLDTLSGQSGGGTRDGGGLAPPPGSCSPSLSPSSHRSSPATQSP
Kind of assay: Inhibition of [3H]-retinoic acid binding to murine retinoic acid receptor RAR alpha. Conditions: concentration not given here. Further details: concentration or dose not given beside the values. A digest of the protocol:
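RARα binding: inhibition of tritiated retinoic acid binding by a 200-fold molar excess of unlabeled retinoid, expressed as percent inhibition.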

Assay [2] is filed under the species Mus musculus. Kind of assay: Antitumor activity in CD-1 female mouse skin Papilloma assay at 135.7 nmol dose. The format is functional. In a few lines:
(§1)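 CD-1 female mice. Initiation with DMBA (0.2 μmol in 0.2 mL acetone) on shaved dorsal skin. Promotion began 14 days later with TPA (10 nmol in acetone) twice weekly. Retinoid applied topically in 0.2 mL acetone to the same area. Dose-response used 137.7/135.7, 45.9, 15.3 or 5.1 nmol. Papillomas counted per mouse at day 83–89 after promotion start. Tumor-free mice also recorded. ED50 derived from the dose-response.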

For assay [3], the species on record is Mus musculus. Kind of assay: Antitumor activity in CD-1 female mouse skin Papilloma assay at 15.3 nmol dose. Format: functional. In a few lines: as §1
The species named for assay [4] is Mus musculus. Put plainly: Antitumor activity in CD-1 female mouse skin Papilloma assay at 5.1 nmol dose. The format is functional. In a few lines:
as §1

The species named for assay [5] is Mus musculus. Kind of assay: Antitumor activity in CD-1 female mouse skin Papilloma assay at 45.9 nmol dose. Format: functional. A digest of the protocol:
as §1

The species named for assay [6] is Mus musculus. Kind of assay: Antitumor activity in CD-1 female mouse skin Papilloma assay. The format is functional. A digest of the protocol:
as §1

Several values for one entry are separate records, joined by “and”; a condition that tells them apart may be missing. Equal entries are not always repeated.

Turning to `CC(/C=C/C=C(\C)COc1cc(C)cc(C)c1C)=C\C(=O)O`, in assay [1], the inhibition (commonly how much of the control response was suppressed) was 30%. Also, the Control in the assay listed under Mus musculus [2] is 10%; in the assay filed under Mus musculus [3] it was 66%; in the assay filed under Mus musculus [4], 89%; in the assay filed under Mus musculus [5], 36%. Further, the No. of tumors/mouse in the assay filed under Mus musculus [3] was 22 and 9.2; in the assay listed under Mus musculus [4] it was 29 and 12.4; in the assay listed under Mus musculus [5], 15 and 5. Besides, in the assay filed under Mus musculus [6], the ED50 was found to be 27 nmol.

`CC(/C=C/C=C(\C)COc1ccc(F)cc1C)=C\C(=O)O`: the inhibition in assay [1] was found to be 0%. In the assay listed under Mus musculus [6], this molecule came in with an ED50 of 45.9 nmol.

In the case of `CC(/C=C/C=C(\C)C(=O)Nc1c(C)cc(C)cc1C)=C\C(=O)O`, the ED50 in the assay filed under Mus musculus [6] is more than 100 nmol.

In the case of `CC1=C(/C=C/C(C)=C/C=C/C(C)=C/C(=O)O)C(C)(C)CCC1` [TRETINOIN], the Control in the assay listed under Mus musculus [3] is 8%. Besides, the ED50 in the assay listed under Mus musculus [6] stood at 5.2 nmol.

In turn, `CC(/C=C/C=C(\C)C(=O)Nc1ccc(C(C)(C)C)cc1C(C)(C)C)=C\C(=O)O` gave an inhibition in assay [1] of 0%. The ED50 in the assay listed under Mus musculus [6] is more than 100 nmol.

In assay [1], `CC(/C=C/C=C(\C)C(=O)Nc1c(C)cc(C(C)(C)C)cc1C(C)(C)C)=C\C(=O)O` gave an inhibition of 15%.

Consider `COC(=O)/C=C(C)/C=C/C=C(\C)C(=O)Nc1ccc(C(C)(C)C)cc1C(C)(C)C`, for which the ED50 in the assay listed under Mus musculus [6] is more than 100 nmol.

Regarding `COc1cc(NC(=O)/C(C)=C/C=C/C(C)=C/C(=O)O)cc(OC)c1`, the ED50 in the assay listed under Mus musculus [6] is more than 45.9 nmol.

The molecule `CC(/C=C/C=C(\C)COc1c(Cl)cc(F)cc1Cl)=C\C(=O)O` showed an ED50 in the assay filed under Mus musculus [6] of more than 100 nmol.

For `CC(/C=C/C=C(\C)COc1c(C)cc(C)cc1C)=C\C(=O)O`, the inhibition in assay [1] is 30%. For the same molecule, the ED50 in the assay listed under Mus musculus [6] stood at 60 nmol.

`CCOC(=O)/C=C(C)/C=C/C=C(C)/C=C/c1c(C)cc(OC)c(C)c1C` [ETRETINATE] displayed an ED50 in the assay filed under Mus musculus [6] of 7.2 nmol.

`CC(/C=C/C=C(\C)COc1ccc(C(C)(C)C)cc1C(C)(C)C)=C\C(=O)O` displayed an inhibition in assay [1] of 5%. In the assay filed under Mus musculus [6], this molecule had an ED50 of more than 45.9 nmol.

In assay [1], `COc1ccc(OC/C(C)=C/C=C/C(C)=C/C(=O)O)c(C(C)(C)C)c1` gave an inhibition of 25%. The molecule further showed an ED50 in the assay listed under Mus musculus [6] of more than 100 nmol.

The values above are taken from ChEMBL document CHEMBL1145036, “Inhibition of papilloma formation by analogues of 7,8-dihydroretinoic acid” (2003).
